The test system of one data set is ZIKV. To be noted: read-out: previously reported EC50; anti-ZIKV; cited from earlier work.
In data set [1] the test system is Zika virus (ZIKV) MR766 strain. The data set is described as follows: EC50 dose-response in ZIKV-infected Vero cells. It counts as cell-based. To be noted: CC50/EC50, Vero cells. The essentials:
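Vero CCL-81 monolayers were seeded at 1.2 × 10⁶ cells per plate one day before. Serial dilutions of test compound in DMEM (methods: 50–0.2 µM; legend: 0.2–100 µM) were added together with ZIKV MR766 at 100 TCID50/mL. Plates were held 6 days at 37 °C and 5% CO2, with virus and cell controls. Crystal violet read viability. EC50 came from four-parameter logistic fit of triplicate data. SI = CC50/EC50.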

A short description of data set [2]: CC50 cytotoxicity in uninfected Vero cells. It counts as cell-based. As to conditions: African green monkey. In a few lines: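 Vero CCL-81 cells in DMEM with 10% FBS were seeded at 1.2 × 10⁶ cells per plate one day ahead. Uninfected monolayers were exposed to serial dilutions of test compound in DMEM (50–0.2 µM) for 6 days at 37 °C and 5% CO2. Viability was read by crystal violet staining. CC50 came from four-parameter logistic nonlinear regression of triplicate data, with 95% CIs from log-transformed estimates.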

The structures appear in SMILES notation.

Turning to `COC1=C[C@]23CCCN2CCc2cc4c(cc2[C@@H]3[C@@H]1O)OCO4` [Cephalotaxine], the EC50 (commonly the concentration giving half of the maximal effect) in the data set with ZIKV is 40 µM.

Consider `CCCCC(CC)COC(=O)CC(C(=O)OCC(CC)CCCC)S(=O)(=O)O` (stereo not drawn) [Docusate Sodium], for which the “selectivity index (SI)” value in data set [1] was 3.49. It took 8.19 µM to reach half-maximal cytotoxicity in data set [2] (CC50 at 6 days).
